{"source": "ChEMBL document CHEMBL4177761", "about": "“Highlights of the Structure-Activity Relationships of Benzimidazole Linked Pyrrolidines Leading to the Discovery of the Hepatitis C Virus NS5A Inhibitor Pibrentasvir (ABT-530)” (J Med Chem, 2018)", "key": {"[1]": {"test": "Apparent volume of distribution in mouse at 3 mg/kg, iv by LC-MS method", "format": "ADME, organism-based", "conditions": "in vivo, read-out: Vc", "in_short": "(§1)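 Single dose, 3 mg/kg, in mouse or rat. IV vehicle: DMSO:Tween 80:PEG-400:D5W 2:5:20:73 (v/v). PO vehicle: Phosol 53 MCT:PEG-400:Poloxamer 124:Cremophor RH40 40:20:20:20 (w/w). Acetonitrile protein precipitation, then LC-MS/MS in negative-ion MRM against an internal standard; LOQ ~20 ng/mL.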"}, "[2]": {"test": "AUClast in rat at 3 mg/kg, po by LC-MS method", "format": "ADME, organism-based", "design": "dose 3 mg/kg, route oral, time 0 - last", "conditions": "in vivo", "in_short": "as §1"}, "[3]": {"test": "Cmax in rat at 3 mg/kg, po by LC-MS method", "format": "ADME, organism-based", "design": "dose 3 mg/kg, route oral", "conditions": "in vivo", "in_short": "as §1"}, "[4]": {"test": "Drug level in monkey at 2.5 mg/kg, po at 24 hrs by LC-MS method", "format": "ADME, organism-based, Macaca mulatta", "conditions": "rhesus monkey, in vivo, read-out: Drug uptake", "in_short": "(§2)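 Single dose in dog or monkey, 1 mg/kg IV or 2.5 mg/kg PO. Plasma drug measured by LC-MS after acetonitrile protein precipitation with an internal standard. Quantified by linear regression of parent/internal-standard peak-area ratio against spiked standards.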"}, "[5]": {"test": "AUClast in monkey at 2.5 mg/kg, po by LC-MS method", "format": "ADME, organism-based, Macaca mulatta", "design": "dose 2.5 mg/kg, time 0 - last, route oral", "conditions": "rhesus monkey, in vivo", "in_short": "as §2"}, "[6]": {"test": "Tmax in dog at 2.5 mg/kg, po by LC-MS method", "format": "ADME, organism-based, Canis lupus familiaris", "conditions": "in vivo", "in_short": "as §2"}, "[7]": {"test": "Plasma clearance in mouse at 3 mg/kg, iv by LC-MS method", "format": "ADME, organism-based", "in_short": "as §1"}, "[8]": {"test": "Tmax in monkey at 2.5 mg/kg, po by LC-MS method", "format": "ADME, organism-based, Macaca mulatta", "conditions": "rhesus monkey, in vivo", "in_short": "as §2"}, "[9]": {"test": "Tmax in rat at 3 mg/kg, po by LC-MS method", "format": "ADME, organism-based", "conditions": "in vivo", "in_short": "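Single 3 mg/kg oral dose in rat, formulated in 40:20:20:20 (w/w) Phosol 53 MCT:PEG-400:Poloxamer 124:Cremophor RH40. Heparinized plasma drawn at 0.25, 0.5, 1, 2, 4, 6, 9, 12 and 24 h. Acetonitrile protein precipitation, then LC-MS in negative-ion MRM mode. Levels read from peak-area ratio to internal standard against spiked standards by linear regression; LOQ ~20 ng/mL.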"}, "[10]": {"test": "AUClast in monkey at 1 mg/kg, iv by LC-MS method", "format": "ADME, organism-based, Macaca mulatta", "design": "dose 1 mg/kg, time 0 - last, route intravenous", "conditions": "rhesus monkey, in vivo", "in_short": "as §2"}, "[11]": {"system": "T1, Nonstructural protein 5A (Hepatitis C virus), Q5L478 [Y93N]", "T1 sequence (whole entry)": "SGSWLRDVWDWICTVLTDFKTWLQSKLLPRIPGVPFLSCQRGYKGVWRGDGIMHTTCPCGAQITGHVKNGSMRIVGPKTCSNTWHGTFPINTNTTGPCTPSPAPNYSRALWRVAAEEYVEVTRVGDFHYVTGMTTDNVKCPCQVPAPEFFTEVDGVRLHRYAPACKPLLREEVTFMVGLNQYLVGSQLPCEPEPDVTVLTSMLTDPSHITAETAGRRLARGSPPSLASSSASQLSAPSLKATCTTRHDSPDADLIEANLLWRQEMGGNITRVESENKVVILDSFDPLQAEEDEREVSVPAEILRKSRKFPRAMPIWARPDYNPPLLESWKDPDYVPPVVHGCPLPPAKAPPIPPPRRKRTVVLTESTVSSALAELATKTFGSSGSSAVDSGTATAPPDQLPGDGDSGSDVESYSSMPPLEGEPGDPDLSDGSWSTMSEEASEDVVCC", "test": "Inhibition of NS5A Y93N mutant in HuH7 cell infected HCV genotype 1a H77 assessed as decrease in viral replication after 4 days by luciferase reporter gene assay relative to wild type protein", "conditions": "Hepatitis C virus (isolate H77)", "in_short": "(§3)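 Stable subgenomic luciferase replicons in Huh-7 cells: genotype 1a-H77 carrying NS5A substitutions M28T, Q30E, Q30R, Y93C, Y93H or Y93N, tested alongside the wild-type replicon. Cells are incubated 4 days with compound in DMEM with 5% FBS. Luciferase read-out, EC50 by 4-parameter logistic fit, and fold change versus wild type.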"}, "[12]": {"test": "Plasma clearance in rat at 3 mg/kg, iv by LC-MS method", "format": "ADME, organism-based", "in_short": "as §1"}, "[13]": {"test": "Half life in rat at 3 mg/kg, iv by LC-MS method", "format": "ADME, organism-based", "conditions": "in vivo", "in_short": "as §1"}, "[14]": {"test": "Oral bioavailability in mouse at 3 mg/kg by LC-MS method", "format": "ADME, organism-based", "conditions": "in vivo", "in_short": "as §1"}, "[15]": {"test": "Plasma clearance in monkey at 1 mg/kg, iv by LC-MS method", "format": "ADME, organism-based, Macaca mulatta", "conditions": "rhesus monkey", "in_short": "as §2"}, "[16]": {"test": "Drug level in rat at 3 mg/kg, po at 24 hrs by LC-MS method", "format": "ADME, organism-based", "conditions": "in vivo, read-out: Drug uptake", "in_short": "as §1"}, "[17]": {"test": "Oral bioavailability in monkey at 2.5 mg/kg by LC-MS method", "format": "ADME, organism-based, Macaca mulatta", "conditions": "rhesus monkey, in vivo", "in_short": "as §2"}, "[18]": {"test": "AUClast in dog at 2.5 mg/kg, po by LC-MS method", "format": "ADME, organism-based, Canis lupus familiaris", "design": "dose 2.5 mg/kg, route oral, time 0 - last", "conditions": "in vivo", "in_short": "as §2"}, "[19]": {"test": "Half life in dog at 2.5 mg/kg, po by LC-MS method", "format": "ADME, organism-based, Canis lupus familiaris", "conditions": "in vivo", "in_short": "as §2"}, "[20]": {"system": "T2, Nonstructural protein 5A (Hepatitis C virus), Q5L478 [Y93H]", "T2 sequence (whole entry)": "T1 sequence (whole entry) with N93H", "test": "Inhibition of NS5A Y93H mutant in HuH7 cell infected HCV genotype 1b Con1 assessed as decrease in viral replication after 4 days by luciferase reporter gene assay relative to wild type protein", "conditions": "Hepatitis C virus (isolate Con1)", "in_short": "as §3, with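 “1b-Con1” for “1a-H77”, “NS5A” for “NS5A substitutions M28T, Q30E, Q30R, Y93C,”, “from a” for “by”, “expressed as” for “and”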"}, "[21]": {"test": "AUClast in dog at 1 mg/kg, iv by LC-MS method", "format": "ADME, organism-based, Canis lupus familiaris", "design": "dose 1 mg/kg, route intravenous, time 0 - last", "conditions": "in vivo", "in_short": "as §2"}, "[22]": {"test": "Apparent volume of distribution in dog at 1 mg/kg, iv by LC-MS method", "format": "ADME, organism-based, Canis lupus familiaris", "conditions": "in vivo, read-out: Vc", "in_short": "as §2"}, "[23]": {"test": "Half life in mouse at 3 mg/kg, iv by LC-MS method", "format": "ADME, organism-based", "conditions": "in vivo", "in_short": "as §1"}, "[24]": {"system": "T2, Nonstructural protein 5A (Hepatitis C virus), Q5L478 [Y93H]", "test": "Inhibition of NS5A Y93H mutant in HuH7 cell infected HCV genotype 1a H77 assessed as decrease in viral replication after 4 days by luciferase reporter gene assay relative to wild type protein", "conditions": "Hepatitis C virus (isolate H77)", "in_short": "as §3"}, "[25]": {"test": "Cmax in mouse at 3 mg/kg, po by LC-MS method", "format": "ADME, organism-based", "design": "dose 3 mg/kg, route oral", "conditions": "in vivo", "in_short": "as §1"}, "[26]": {"test": "Half life in dog at 1 mg/kg, iv by LC-MS method", "format": "ADME, organism-based, Canis lupus familiaris", "conditions": "in vivo", "in_short": "as §2"}, "[27]": {"test": "Half life in monkey at 1 mg/kg, iv by LC-MS method", "format": "ADME, organism-based, Macaca mulatta", "conditions": "rhesus monkey, in vivo", "in_short": "as §2"}}, "note": "Residue numbers refer to the chain shown, from its start."}
{"smiles": "COC(=O)N[C@H](C(=O)N1CCC[C@H]1c1nc2cc([C@H]3CC[C@H](c4cc5nc([C@@H]6CCCN6C(=O)[C@@H](NC(=O)OC)[C@@H](C)OC)[nH]c5cc4F)N3c3cc(F)c(N4CCC(c5ccc(F)cc5)CC4)c(F)c3)c(F)cc2[nH]1)[C@@H](C)OC", "note": "[PIBRENTASVIR]", "values": [{"measurement": "Vd", "setting": "[1]", "result": 0.09, "unit": "L/kg"}, {"measurement": "AUC(0-t)", "setting": "[2]", "result": 3600, "unit": "ng·h/mL"}, {"measurement": "Cmax", "setting": "[3]", "result": 250, "unit": "nM"}, {"measurement": "concentration at 24 h", "setting": "[4]", "result": 17, "unit": "nM"}, {"measurement": "AUC(0-t)", "setting": "[5]", "result": 2250, "unit": "ng·h/mL"}, {"measurement": "Tmax", "setting": "[6]", "result": 3.67, "unit": "h"}, {"measurement": "clearance", "setting": "[7]", "result": "< 0.05", "unit": "mL/min/kg"}, {"measurement": "Tmax", "setting": "[8]", "result": 4, "unit": "h"}, {"measurement": "Tmax", "setting": "[9]", "result": 5.3, "unit": "h"}, {"measurement": "AUC(0-t)", "setting": "[10]", "result": 6470, "unit": "ng·h/mL"}, {"measurement": "fold change (FC)", "setting": "[11]", "result": 6.7}, {"measurement": "clearance", "setting": "[12]", "result": 1.17, "unit": "mL/min/kg"}, {"measurement": "half-life", "setting": "[13]", "result": 6.2, "unit": "h"}, {"measurement": "bioavailability", "setting": "[14]", "result": 7.9, "unit": "%"}, {"measurement": "clearance", "setting": "[15]", "result": 2.5, "unit": "mL/min/kg"}, {"measurement": "concentration at 24 h", "setting": "[16]", "result": 41, "unit": "nM"}, {"measurement": "bioavailability", "setting": "[17]", "result": 14.1, "unit": "%"}, {"measurement": "AUC(0-t)", "setting": "[18]", "result": 5990, "unit": "ng·h/mL"}, {"measurement": "half-life", "setting": "[19]", "result": 8.3, "unit": "h"}, {"measurement": "fold change (FC)", "setting": "[20]", "result": 0.6}, {"measurement": "AUC(0-t)", "setting": "[21]", "result": 10600, "unit": "ng·h/mL"}, {"measurement": "Vd", "setting": "[22]", "result": 0.1, "unit": "L/kg"}, {"measurement": "half-life", "setting": "[23]", "result": 2, "unit": "h"}, {"measurement": "fold change (FC)", "setting": "[24]", "result": 6.7}, {"measurement": "Cmax", "setting": "[25]", "result": 1140, "unit": "nM"}, {"measurement": "half-life", "setting": "[26]", "result": 7.1, "unit": "h"}, {"measurement": "half-life", "setting": "[27]", "result": 8.3, "unit": "h"}]}
